# Screens as filed in PubChem BioAssay.
# This is a sample that favours compounds with a hit; in the whole collection about 1.2% have one here.
# PfGluPho inh = PfG6PD (Plasmodium falciparum) enzyme inhibition; inhibition, % at 20 µM; AID 504690; PfGluPho enzyme, NADPH resazurin-diaphorase fluorescence; hit rate 0.78% among 350,000;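 active = inhibition reaching at least a set limit at 20 µM in the primary screen, cut at about 59% in these data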;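 also: 0% = DMSO wells with substrate and 100% = DMSO wells lacking glucose-6-phosphate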
# Diaphorase inh = diaphorase inhibition or chemical oxidation counter-screen; diaphorase resazurin-to-resorufin fluorescence, NADH, 16 min; bacterial (C. kluyveri) enzyme, not human; inhibition, % at 20 µM; hit rate 0.69% among 190,000; AID 1217;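 active = primary screen inhibition at 20 µM above a set limit, cut at about 50% in these data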;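 also: plate controls were DMSO with full reaction for no effect and wells lacking NADH for full effect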
#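 Assay system: diaphorase enzyme from Clostridium kluyveri. Quantity: enzyme working solution with 0.14 U/mL diaphorase. Schedule: reaction incubation of 16 min at room temperature. Technique: resorufin fluorescence, excitation 544 nm, emission 590 nm. Controls: No-NADH positive control and DMSO neutral control.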
# G6PDH counter = L. mesenteroides G6PDH inhibition counter-screen; inhibition, % at 5 µM; Purified L. mesenteroides G6PDH, diaphorase/resazurin coupled fluorescence, 45 min; AID 1020; hit rate 0.12% among 200,000; in the data active = inhibition above about 50%
# HKDC1 inh = inhibitors of human hexokinase HKDC1; Q2TB90; recombinant HKDC1, G6PDH/diaphorase resazurin coupled fluorescence; inhibition, % at 20 µM; hit rate 0.16% among 340,000;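 active = inhibition above about 35% when tested at 20 µM, limit read from the data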;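 also: plate controls were DMSO wells with enzyme for no effect and DMSO wells lacking enzyme for full effect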
# Target sequence (Q2TB90 whole entry, looked up): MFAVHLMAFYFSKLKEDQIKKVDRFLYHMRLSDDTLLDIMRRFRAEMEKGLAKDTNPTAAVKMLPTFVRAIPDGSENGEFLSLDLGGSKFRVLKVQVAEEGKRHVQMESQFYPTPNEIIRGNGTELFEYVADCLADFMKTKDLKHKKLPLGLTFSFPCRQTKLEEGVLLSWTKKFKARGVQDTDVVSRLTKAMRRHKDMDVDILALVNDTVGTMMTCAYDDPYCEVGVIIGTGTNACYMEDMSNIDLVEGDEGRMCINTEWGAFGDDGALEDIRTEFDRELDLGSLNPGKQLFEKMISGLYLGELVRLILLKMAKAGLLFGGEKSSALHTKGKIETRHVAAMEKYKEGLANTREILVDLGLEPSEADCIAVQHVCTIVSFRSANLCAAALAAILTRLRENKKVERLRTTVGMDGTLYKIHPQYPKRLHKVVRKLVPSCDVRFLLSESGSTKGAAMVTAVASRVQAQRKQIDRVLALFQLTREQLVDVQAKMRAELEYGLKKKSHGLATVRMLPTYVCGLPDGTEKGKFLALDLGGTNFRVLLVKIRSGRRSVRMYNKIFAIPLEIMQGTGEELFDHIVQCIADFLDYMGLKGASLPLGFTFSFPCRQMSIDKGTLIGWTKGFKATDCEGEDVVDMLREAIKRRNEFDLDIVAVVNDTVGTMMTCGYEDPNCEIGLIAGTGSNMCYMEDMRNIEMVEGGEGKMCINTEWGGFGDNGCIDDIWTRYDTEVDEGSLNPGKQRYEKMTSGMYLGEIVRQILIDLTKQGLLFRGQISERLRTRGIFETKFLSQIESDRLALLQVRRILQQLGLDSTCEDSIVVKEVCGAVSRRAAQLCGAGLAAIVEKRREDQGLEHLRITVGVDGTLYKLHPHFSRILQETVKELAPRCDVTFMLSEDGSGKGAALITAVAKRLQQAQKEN
#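 Material – in-house recombinant HK5 (HKDC1) enzyme · Quantity – HKDC1 at 5 µg/mL · Buffer or medium – pH 8.0 Tris buffer with 10 mM MgCl2 · Reagent – glucose with 1 mM ATP · Dosing – single 20 µM dose · Times – reaction time 90 min, room temperature, protected from light · Technique – resorufin fluorescence at 613 nm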
# PfG6PD confirm = confirmation of Plasmodium falciparum G6PD inhibitors; AID 504753; inhibition, % at 20 µM; shares compounds with PfGluPho inh; hit rate 34% among 2,400; recombinant PfGluPho, NADPH-diaphorase-resazurin fluorescence;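 active = inhibition of at least 50% at 20 µM in any single replicate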;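 also: 0% = DMSO with substrate and 100% = DMSO lacking glucose-6-phosphate substrate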
# Diaph ctr 10uM = diaphorase inhibition or oxidation at 10 uM NADPH | shares compounds with PfGluPho inh | diaphorase-coupled resazurin reduction, fluorescence, NADPH 10 uM | inhibition, % at 20 µM | hit rate 39% among 820 | AID 504862;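 active = average inhibition reaching 50% or more with the compound at 20 µM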;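 also: resorufin red fluorescence formed as diaphorase reduces resazurin using NADPH; 0% = DMSO with enzyme and 100% = DMSO without enzyme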
# Diaphorase 30uM = inhibits diaphorase or oxidizes, flagging false PfG6PD hits; shares compounds with PfGluPho inh; Diaphorase/resazurin coupled assay, resorufin fluorescence, 30 uM NADPH; inhibition, % at 20 µM; hit rate 29% among 820;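 active = inhibition averaging 50% or more, tested at 20 µM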;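 also: 0% = DMSO with enzyme and 100% = DMSO wells lacking diaphorase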
# The depositor's hits bear a star; x = not tested or not shown.
SMILES,PfGluPho inh,Diaphorase inh,G6PDH counter,HKDC1 inh,PfG6PD confirm,others
O=C(CSc1nc2ccc(Cl)cc2[nH]1)NC1CCCc2ccccc21 (centres undefined),107.2*,9.5,-9.3,6.3,55.2*,Diaph ctr 10uM=42.0;Diaphorase 30uM=34.2
CC1CCCCN1C(=O)Cn1c(=O)oc2ccccc21 (centres undefined),-10.3,x,x,-1.4,x,
CC(Cc1ccc(O)c(O)c1)C(C)Cc1ccc(O)c(O)c1 (centres undefined),84.2*,x,x,5.8,61.1*,Diaph ctr 10uM=0.1;Diaphorase 30uM=2.9
CCOc1cc(Br)cc(/C=N/NC(=O)c2cccnc2)c1O,-40.2,x,x,-32.3,x,
CC(=O)OCC1OC(n2cc(F)c(=O)[nH]c2=O)C(OC(C)=O)C1OC(C)=O (centres undefined),0.7,x,x,4.8,x,
Nc1c(C(=O)NCc2cccnc2)sc(=S)n1-c1ccccc1,49.4,-1.6,1.6,-2.8,42.6,
O=C(CCl)NCCN1C(=O)S/C(=C\c2cccnc2)C1=O,72.1*,-14.9,-1.7,1.3,66.4*,Diaph ctr 10uM=-29.2;Diaphorase 30uM=-8.7
NC(=S)NNc1ccc(Cl)c(Cl)c1,65.1*,x,x,4.8,10.2,
Cc1cccc(NC(=O)CN(CC2CCCO2)C(=O)c2ccc(S(C)(=O)=O)cc2)c1C (centres undefined),-1.3,x,x,-4.8,x,
Nc1nonc1-n1nnc(C(=O)N/N=C/c2cccnc2)c1-c1ccccc1,9.3,x,x,-2.8,x,
COc1ccc(Cl)cc1S(=O)(=O)N1CCN=C1Cc1ccccc1,18.9,x,x,-3.7,x,
CN1CCN(Cc2c(O)ccc3occ(C(=O)c4ccccc4)c23)CC1,-10.1,10.5,-20.4,0.8,x,
CCOc1ccc(C(=S)NC2CCCCC2)cc1OCC,65.2*,x,x,-6.0,23.1,
COc1cccc(/C=N/NC(=O)c2c(C)nc3ccc(Br)cn23)c1,90.8*,3.9,8.6,2.8,54.2*,Diaph ctr 10uM=40.0;Diaphorase 30uM=39.8
O=C1N=C(N2CCOCC2)S/C1=C1\C(=O)N(Cc2ccccc2)c2ccc(Br)cc21,x,18.5,6.8,x,x,
COc1ccccc1C(CNC(=O)c1cccc(S(=O)(=O)Nc2ccc(F)cc2)c1)N1CCCC1 (centres undefined),4.9,x,x,-5.9,x,
Nc1nonc1-n1nnc(C(=O)N/N=C/c2cccc(Cl)c2)c1-c1cccs1,125.9*,x,x,4.7,97.6*,Diaph ctr 10uM=93.5*;Diaphorase 30uM=75.3*
O=C(O)C1Nc2c(C(=O)N3CCOCC3)cccc2C2C=CCC12 (centres undefined),15.8,40.0,21.4,11.1,x,
CC1(OC(=O)CCc2ccccc2)C(=O)C=C2C=C(c3ccc(C#N)cc3)N(C3CCCCC3)C=C2C1=O (centres undefined),75.0*,x,x,21.4,26.0,
Oc1ccc(C=NNc2ccccn2)c(O)c1,60.6*,x,x,13.9,45.0,
O=C(CN1C(=O)C2CC=CCC2C1=O)Nc1ccc(Br)cc1 (centres undefined),1.1,x,x,-8.3,x,
Clc1ccc(C2=CSC3=NCCN23)c(Cl)c1,16.0,x,x,0.8,x,
O=C1CCC(C(=O)Nc2ccccc2N2CCCC2)=NN1,21.7,x,x,1.4,x,
CCOC(=O)C(C)On1c(-c2ccc(Cl)cc2)nc2ccc([N+](=O)[O-])cc21 (centres undefined),75.8*,29.2,-3.4,2.4,8.5,
Clc1ccc2[nH]cc(-c3nnnn3-c3ccccc3)c2c1,96.5*,25.6,4.0,7.5,36.4,
SMILES,PfGluPho inh,Diaphorase inh,G6PDH counter,HKDC1 inh,PfG6PD confirm,others
Cc1ccc(C)c(OCCC(=O)Nc2ccc(S(=O)(=O)N3CCCC3)cc2)c1,13.4,x,x,-2.8,x,
O=C(Cn1sc2ccccc2c1=O)NC12CC3CC(CC(C3)C1)C2,124.7*,11.8,-3.9,0.1,106.2*,Diaph ctr 10uM=-20.1;Diaphorase 30uM=-21.8
O=C(Cn1sc2ccccc2c1=O)Nc1ccccc1,122.0*,x,x,x,107.5*,Diaph ctr 10uM=-10.3;Diaphorase 30uM=10.4
O=C(Nc1ccccc1O)c1csc2c1CCCC2,28.6,17.7,7.1,-1.6,x,
CCOc1cccc(-c2c(C(=O)N/N=C/c3cccs3)nnn2-c2nonc2N)c1,41.8,x,x,2.4,x,
Cc1ccc(Cc2c(-c3ccc(Br)cc3)nc3cc(C)ccn23)cc1,108.7*,x,x,x,14.3,
C=CCSc1nnc(NC(=O)c2ccc(N3CCCC3=O)cc2)s1,-10.0,x,x,3.0,x,
CCCCOC(=O)Cn1c(=N)n(CCN2CCOCC2)c2ccccc21,-0.2,x,x,-3.6,x,
CN=c1scc(-c2ccc([N+](=O)[O-])cc2)n1/N=C/c1ccco1,18.1,1.8,0.9,-4.6,x,
